PREPL inhibitor – inhibits the human prolyl oligopeptidase-like enzyme | AID 2751 | Q4J6C6 | inhibition, % at 5.96 µM | recombinant PREPL, fluorescence polarization activity-based probe | 320,000 compounds, 0.68% hits; in the data active means inhibition above about 43%;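 further: 0% = enzyme with DMSO and 100% = wells lacking enzyme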
Target sequence (Q4J6C6 whole entry, looked up): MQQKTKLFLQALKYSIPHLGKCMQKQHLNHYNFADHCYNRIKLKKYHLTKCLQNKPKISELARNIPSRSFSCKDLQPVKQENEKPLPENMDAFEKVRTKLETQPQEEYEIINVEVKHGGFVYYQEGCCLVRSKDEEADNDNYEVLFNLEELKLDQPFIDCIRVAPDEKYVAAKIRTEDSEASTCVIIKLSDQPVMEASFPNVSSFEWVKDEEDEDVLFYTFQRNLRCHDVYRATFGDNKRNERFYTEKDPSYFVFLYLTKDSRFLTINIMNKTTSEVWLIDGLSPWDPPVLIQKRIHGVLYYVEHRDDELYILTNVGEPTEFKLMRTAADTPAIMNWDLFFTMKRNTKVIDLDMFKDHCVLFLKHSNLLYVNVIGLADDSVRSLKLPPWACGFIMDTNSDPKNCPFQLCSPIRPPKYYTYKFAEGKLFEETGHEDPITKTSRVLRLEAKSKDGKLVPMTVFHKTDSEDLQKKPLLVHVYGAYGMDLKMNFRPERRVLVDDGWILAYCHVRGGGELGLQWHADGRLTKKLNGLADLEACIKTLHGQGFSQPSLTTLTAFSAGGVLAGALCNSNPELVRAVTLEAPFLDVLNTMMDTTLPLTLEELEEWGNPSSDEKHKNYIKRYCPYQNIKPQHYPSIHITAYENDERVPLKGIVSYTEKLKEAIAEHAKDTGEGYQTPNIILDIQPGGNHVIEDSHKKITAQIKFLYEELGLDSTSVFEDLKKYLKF
ALR H2O2 inh – blocks human ALR sulfhydryl oxidase activity. P55789. purified ALR, DTT oxidation, H2O2 HRP-luminol luminescence. inhibition, % (no concentration beside the values). 290,000 compounds, 3.8% hits. AID 485317;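 active means mean replicate inhibition above about 79%, with every replicate also reaching it, limit read from the data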
UBC13 inh – blocks human UBC13 polyubiquitin chain formation | TR-FRET | inhibition, % at 20 µM | 330,000 compounds, 0.47% hits | AID 485273; in the data active means inhibition above about 45%, passing the limit was not always enough
RBBP9 inh – blocks human serine hydrolase RBBP9; O75884; recombinant RBBP9, FP-Rh probe fluorescence polarization; inhibition, % at 7.94 µM; 220,000 compounds, 0.2% hits; AID 1515;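 active means inhibition above the campaign mean of all tested compounds plus 3 SD, cut at about 14% in these data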;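 further: plate controls were DMSO wells with RBBP9 for no effect and wells lacking RBBP9 protein for full effect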
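Material: RBBP9 protein. Amount: RBBP9 at 2.5 µM in dispensed solution, before mixing. Schedule: 30 min then 45 min, 25 °C. Medium: Tris buffer pH 8.0, NaCl, Pluronic. Measured by: fluorescence polarization. Measure: percent inhibition from mP, scaled between DMSO and no-protein wells. Replication: one well per compound.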
Rin1 Abl inh – inhibitors of human Rin1-Abl protein interaction; TR-FRET Rin1/Abl binding, biochemical; P00519+Q13671; inhibition, % at 7.35 µM; 360,000 compounds, 0.4% hits; in the data active means inhibition above about 5%, passing the limit was not always enough
UBC9 SUMO inh – SUMOylation inhibition; P63279; inhibition, % at 35 µM; HTRF SUMOylation assay, SAE1/SAE2 + UBC9, in vitro; 290,000 compounds, 0.36% hits; in the data active means inhibition above about 50%, passing the limit was not always enough
* marks the source's active call; other numbers are inactive results. In the library only some 4.3% were active in any assay of this set; here they are far more common.

Screening COc1ccc2sc(-c3ccc(N(C)C)cc3)c(C#CC(C)(C)O)c2c1 returned PREPL inhibitor 13, ALR H2O2 inh -5, UBC13 inh 18 and Rin1 Abl inh 0.
`Cc1noc(C)c1S(=O)(=O)NC(=O)C1(C)CCN1C(=O)c1ccccc1CCc1ccccc1` (stereo unspecified) gave Rin1 Abl inh -1.
`Nc1nc(CSCc2ccccc2)nc(N2CCOCC2)n1` gave PREPL inhibitor 7, ALR H2O2 inh -1, UBC13 inh -5, RBBP9 inh 6, Rin1 Abl inh -3 and UBC9 SUMO inh -17.
O=Cc1cccc(OC(=O)/C=C/c2ccco2)c1 was read as PREPL inhibitor 18, ALR H2O2 inh 98*, UBC13 inh 7, Rin1 Abl inh 0 and UBC9 SUMO inh 47.
Screening C/C(CCC1CC(C)OC1=O)=N/Nc1nc(-c2ccccc2)cs1 (stereo unspecified) returned PREPL inhibitor 9, ALR H2O2 inh 98*, UBC13 inh 2, RBBP9 inh -6, Rin1 Abl inh -1 and UBC9 SUMO inh -1.
For Cc1ccc2oc(C(=O)Nc3ccc(S(=O)(=O)Nc4ncccn4)cc3)c(C)c2c1 the results were PREPL inhibitor 17, ALR H2O2 inh -12, UBC13 inh -15, Rin1 Abl inh 0 and UBC9 SUMO inh 24.
COc1cccc(C(c2c(C)[nH]n(-c3ccccc3)c2=O)c2c(C)[nH]n(-c3ccccc3)c2=O)c1O was read as PREPL inhibitor 11, ALR H2O2 inh -8, UBC13 inh -22 and Rin1 Abl inh 6.
`COc1ccc(-c2cc(C(F)(F)F)nc(S(=O)(=O)CCC(=O)N3CCOCC3)n2)cc1` gave PREPL inhibitor -6, ALR H2O2 inh 90*, UBC13 inh 8, RBBP9 inh 3, Rin1 Abl inh 0 and UBC9 SUMO inh -4.
For O=C(O)c1cc(O)c2c(c1)C(=O)c1cccc(O)c1C2=O the results were PREPL inhibitor 9, ALR H2O2 inh -37, UBC13 inh -25, RBBP9 inh 27*, Rin1 Abl inh -1 and UBC9 SUMO inh 32.
For O=C(Nc1ccc(Cl)c(Cl)c1)Nn1cnnc1 the results were ALR H2O2 inh -6, UBC13 inh -7, Rin1 Abl inh 1 and UBC9 SUMO inh 67*.
CC(C)N1CCc2c(sc(NC(=O)c3nc4ccccc4s3)c2C(N)=O)C1 was read as PREPL inhibitor 8, ALR H2O2 inh 35, UBC13 inh 2, RBBP9 inh -1, Rin1 Abl inh -2 and UBC9 SUMO inh -5.
Screening C=CCN1C(=O)/C(=C/c2ccc(-c3ccc(F)cc3)o2)SC1=S returned PREPL inhibitor 0, ALR H2O2 inh -5, UBC13 inh -134, Rin1 Abl inh 1 and UBC9 SUMO inh 17.
CCC(C)Nc1nc2c(c(=O)n(C)c(=O)n2C)n1Cc1ccc(F)cc1 (stereo unspecified) was read as PREPL inhibitor 15, ALR H2O2 inh 90*, UBC13 inh 7, RBBP9 inh -6, Rin1 Abl inh 1 and UBC9 SUMO inh 4.
`Nc1ccccc1OCCOCCOCCOc1ccccc1N` gave PREPL inhibitor 2, ALR H2O2 inh 97*, UBC13 inh -1, RBBP9 inh -6, Rin1 Abl inh 0 and UBC9 SUMO inh -25.
For COc1ccc(C(=O)Nc2nc(C)c(C)s2)cc1OC the results were PREPL inhibitor -3, ALR H2O2 inh 99*, UBC13 inh 5, RBBP9 inh -4, Rin1 Abl inh 0 and UBC9 SUMO inh 4.
`Nc1nc2ccc(S(=O)(=O)N3CCCCC3)cc2s1` gave PREPL inhibitor 2, ALR H2O2 inh 98*, UBC13 inh -12, RBBP9 inh 3, Rin1 Abl inh -2 and UBC9 SUMO inh 11.
CCc1sc(C(=O)Nc2cc(S(=O)(=O)N3CCOCC3)ccc2OC)cc1C was read as PREPL inhibitor 10, ALR H2O2 inh -13, UBC13 inh 6 and Rin1 Abl inh 0.
For COC(=O)c1ccc(COC(=O)C(CCSC)NC(=O)COc2ccccc2)cc1 (stereo unspecified) the results were PREPL inhibitor -2, ALR H2O2 inh -1, UBC13 inh -3, Rin1 Abl inh -2 and UBC9 SUMO inh -5.
`CCOc1cc(/C=N/Nc2nnc(C)n2N)ccc1O` gave PREPL inhibitor 14, ALR H2O2 inh 99*, UBC13 inh -5, Rin1 Abl inh 5 and UBC9 SUMO inh -8.
For O=C1NC(=NCc2ccccc2)S/C1=C/c1ccc(O)cc1 the results were PREPL inhibitor 3, ALR H2O2 inh 94*, UBC13 inh 2, RBBP9 inh -10, Rin1 Abl inh -4 and UBC9 SUMO inh -18.
`Cc1noc(C)c1C(=O)N1CCCC(Nc2ccc(C(C)C)cc2)C1` (stereo unspecified) gave PREPL inhibitor 12, ALR H2O2 inh 98*, UBC13 inh -4, Rin1 Abl inh -2 and UBC9 SUMO inh -4.
`CCOc1ccc(NC(=O)CN(C)C(=O)c2cccnc2Sc2ccc(C)c(C)c2)cc1OCC` gave PREPL inhibitor -1, ALR H2O2 inh -16, UBC13 inh -5, Rin1 Abl inh 7 and UBC9 SUMO inh -17.
CCN(C(=O)COC(=O)CCc1c[nH]c2ccccc12)c1c(N)n(Cc2ccccc2)c(=O)[nH]c1=O was read as PREPL inhibitor -5, UBC13 inh 0 and Rin1 Abl inh 4.
Screening Cc1ccc(S(=O)(=O)NNC(=O)C(=O)NNS(=O)(=O)c2ccc(C)cc2)cc1 returned PREPL inhibitor 5, ALR H2O2 inh 14, UBC13 inh 6, RBBP9 inh -3, Rin1 Abl inh 1 and UBC9 SUMO inh 14.
`CCc1nc2c(OCCOc3ccc(F)cc3)cccn2c1N(C)C(=O)C(C)C` gave Rin1 Abl inh 0.
Screening O=C(c1ccc(NS(=O)(=O)c2ccccc2)cc1)N1CCN(c2ccccc2)CC1 returned PREPL inhibitor 7, ALR H2O2 inh 6, UBC13 inh -3 and Rin1 Abl inh 3.
Screening COc1cccc(NC(=O)CSc2nc3ccccc3c(=O)n2CCCC(=O)NCC2CCCO2)c1 (stereo unspecified) returned PREPL inhibitor -14, ALR H2O2 inh -9, UBC13 inh 11, Rin1 Abl inh 1 and UBC9 SUMO inh 4.
Screening COc1ccc(N/N=C(\C=N\O)C(=O)c2ccc(OC)cc2)cc1 returned PREPL inhibitor 5, ALR H2O2 inh 93*, UBC13 inh -5, RBBP9 inh -2, Rin1 Abl inh -7 and UBC9 SUMO inh -20.
Screening Cc1cc(C)c2c(NC(=O)CCl)nn(C)c2n1 returned PREPL inhibitor -6, ALR H2O2 inh 10, UBC13 inh -9, RBBP9 inh 7, Rin1 Abl inh 3 and UBC9 SUMO inh 22.
`CCCCc1ccc(-c2csc(/C(C#N)=C/c3ccc(C)o3)n2)cc1` gave PREPL inhibitor -2, ALR H2O2 inh 0, UBC13 inh 2, RBBP9 inh -11, Rin1 Abl inh 5 and UBC9 SUMO inh 42.
For COc1ccc(/C(=N\Nc2ccccc2C(=O)O)c2ccccc2)cc1 the results were PREPL inhibitor 2, ALR H2O2 inh 99*, UBC13 inh 2, RBBP9 inh -1, Rin1 Abl inh 1 and UBC9 SUMO inh 12.
